Measured values as given in ChEMBL document CHEMBL3244174, “Synthesis and biological activity of some new furan quaternary salts” (J Med Chem, 1977).

Tests used:
[1] = tested on: Staphylococcus aureus; assay: Antibacterial activity against Staphylococcus aureus ATCC 6538 assessed as growth inhibition after 24 hrs by dilution tube method; format: functional; conditions: ATCC 6538, 24 h
In short: (§1)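 Broth tube dilution in Tryptone Soya Broth, duplicate tubes at each concentration. MIC (μg/ml) was the highest dilution preventing visible growth. Nitrofurantoin run under the same conditions.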

[2] = tested on: Cryptococcus neoformans; assay: Antifungal activity against Cryptococcus neoformans 103 assessed as growth inhibition by agar dilution method; format: functional
[3] = tested on: Trichophyton rubrum; assay: Antifungal activity against Trichophyton rubrum 252 CSTM assessed as growth inhibition by agar dilution method; format: functional
[4] = tested on: Candida albicans; assay: Antifungal activity against Candida albicans SKF 2270 assessed as growth inhibition by agar dilution method; format: functional
[5] = tested on: Mycobacterium tuberculosis; assay: Antibacterial activity against Mycobacterium tuberculosis H37Rv assessed as growth inhibition by serial dilution method; format: functional
In short: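 M. tuberculosis H37Rv maintained on Lowenstein–Jensen medium; tested in Youman's medium by serial dilution.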

[6] = tested on: Trichophyton mentagrophytes; assay: Antifungal activity against Trichophyton mentagrophytes A-280 USPHS assessed as growth inhibition by agar dilution method; format: functional
[7] = tested on: Nannizzia gypsea; assay: Antifungal activity against Microsporum gypseum 153 CSTM assessed as growth inhibition by agar dilution method; format: functional
[8] = tested on: Salmonella typhi; assay: Antibacterial activity against Salmonella typhi 115 assessed as growth inhibition after 24 hrs by dilution tube method; format: functional, Salmonella enterica subsp. enterica serovar Typhi; conditions: Salmonella enterica, 115, 24 h
In short: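 Dilution tube method in Tryptone Soya Broth; MIC (μg/ml) taken as highest dilution preventing visible growth; duplicates at every concentration; nitrofurantoin reference run under same conditions.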

[9] = tested on: Histoplasma capsulatum; assay: Antifungal activity against Histoplasma capsulatum RNSH Hi-70 1/2 assessed as growth inhibition by agar dilution method; format: functional
[10] = tested on: Microsporum canis; assay: Antifungal activity against Microsporum canis VM-200 USPHS assessed as growth inhibition by agar dilution method; format: functional
[11] = tested on: Pseudomonas aeruginosa; assay: Antibacterial activity against Pseudomonas aeruginosa ATCC 10145 assessed as growth inhibition after 24 hrs by dilution tube method; format: functional; conditions: ATCC 10145, 24 h; in short: as §1
[12] = tested on: Enterococcus faecalis; assay: Antibacterial activity against Streptococcus faecalis ATCC 10541 assessed as growth inhibition after 24 hrs by dilution tube method; format: functional; conditions: ATCC 10541, 24 h; in short: as §1
[13] = tested on: Agrobacterium tumefaciens; assay: Antibacterial activity against Agrobacterium tumefaciens NRRL B-36 assessed as growth inhibition after 24 hrs by dilution tube method; format: functional; conditions: NRRL B-36, 24 h; in short: as §1
[14] = tested on: Escherichia coli; assay: Antibacterial activity against Escherichia coli 114 assessed as growth inhibition after 24 hrs by dilution tube method; format: functional; conditions: Escherichia coli, 114, 24 h; in short: as §1
[15] = tested on: Klebsiella pneumoniae; assay: Antibacterial activity against Klebsiella pneumoniae ATCC 10031 assessed as growth inhibition after 24 hrs by dilution tube method; format: functional; conditions: ATCC 10031, 24 h; in short: as §1

SMILES: Cc1cc(OCCCCCCCC[N+](C)(C)Cc2ccc([N+](=O)[O-])o2)c(C(C)C)cc1Cl.[Br-]
- MIC [1]: 2 µg/mL
- MIC [2]: 4 µg/mL
- MIC [3]: > 200 µg/mL
- MIC [4]: > 200 µg/mL
- MIC [5]: 7.5 µg/mL
- MIC [6]: > 200 µg/mL
- MIC [7]: > 200 µg/mL
- MIC [8]: > 200 µg/mL
- MIC [9]: > 200 µg/mL
- MIC [10]: > 200 µg/mL
- MIC [11]: 1 µg/mL
- MIC [12]: 3 µg/mL
- MIC [13]: 4 µg/mL
- MIC [14]: > 200 µg/mL
- MIC [15]: 2 µg/mL

SMILES: Cc1cc(OCC[N+](C)(C)Cc2ccc(Br)o2)c(C(C)C)cc1Cl.[Br-]
- MIC [1]: 9 µg/mL
- MIC [2]: 50 µg/mL
- MIC [3]: > 200 µg/mL
- MIC [4]: > 200 µg/mL
- MIC [5]: 10 µg/mL
- MIC [6]: 100 µg/mL
- MIC [7]: > 200 µg/mL
- MIC [8]: 100 µg/mL
- MIC [9]: 50 µg/mL
- MIC [10]: 100 µg/mL
- MIC [11]: 5 µg/mL
- MIC [12]: 25 µg/mL
- MIC [13]: 25 µg/mL
- MIC [14]: > 200 µg/mL
- MIC [15]: 25 µg/mL

SMILES: C[N+](C)(CCCCCCCCOc1c(Br)cc(Br)cc1Br)Cc1ccc([N+](=O)[O-])o1.[Br-]
- MIC [1]: 4 µg/mL
- MIC [2]: 4 µg/mL
- MIC [3]: > 200 µg/mL
- MIC [4]: > 200 µg/mL
- MIC [5]: 7.5 µg/mL
- MIC [6]: > 200 µg/mL
- MIC [7]: > 200 µg/mL
- MIC [8]: > 200 µg/mL
- MIC [9]: > 200 µg/mL
- MIC [10]: > 200 µg/mL
- MIC [11]: 2 µg/mL
- MIC [12]: 4 µg/mL
- MIC [13]: 10 µg/mL
- MIC [14]: > 200 µg/mL
- MIC [15]: 2 µg/mL

SMILES: C[N+](C)(CCCCCOc1c(Br)cc(Br)cc1Br)Cc1ccco1.[Br-]
- MIC [1]: 25 µg/mL
- MIC [2]: 25 µg/mL
- MIC [3]: > 200 µg/mL
- MIC [4]: 100 µg/mL
- MIC [5]: 25 µg/mL
- MIC [6]: 100 µg/mL
- MIC [7]: 100 µg/mL
- MIC [8]: > 200 µg/mL
- MIC [9]: 50 µg/mL
- MIC [10]: 100 µg/mL
- MIC [11]: 25 µg/mL
- MIC [12]: 50 µg/mL
- MIC [13]: 100 µg/mL
- MIC [14]: > 200 µg/mL
- MIC [15]: 25 µg/mL

SMILES: C[N+](C)(CCCCCCOc1c(Br)cc(Br)cc1Br)Cc1ccco1.[Br-]
- MIC [1]: 25 µg/mL
- MIC [2]: 25 µg/mL
- MIC [3]: 100 µg/mL
- MIC [4]: 50 µg/mL
- MIC [5]: 25 µg/mL
- MIC [6]: 100 µg/mL
- MIC [7]: 100 µg/mL
- MIC [8]: > 200 µg/mL
- MIC [9]: 50 µg/mL
- MIC [10]: 100 µg/mL
- MIC [11]: 5 µg/mL
- MIC [12]: 25 µg/mL
- MIC [13]: 50 µg/mL
- MIC [14]: > 200 µg/mL
- MIC [15]: 7.5 µg/mL

SMILES: Cc1cc(OCCCCCCC[N+](C)(C)Cc2ccc(Br)o2)c(C(C)C)cc1Cl.[Br-]
- MIC [1]: 10 µg/mL
- MIC [2]: 25 µg/mL
- MIC [3]: > 200 µg/mL
- MIC [4]: 50 µg/mL
- MIC [5]: 7.5 µg/mL
- MIC [6]: > 200 µg/mL
- MIC [7]: > 200 µg/mL
- MIC [8]: > 200 µg/mL
- MIC [9]: > 200 µg/mL
- MIC [10]: > 200 µg/mL
- MIC [11]: 3 µg/mL
- MIC [12]: 7.5 µg/mL
- MIC [13]: 7.5 µg/mL
- MIC [14]: > 200 µg/mL
- MIC [15]: 7.5 µg/mL

SMILES: Cc1cc(OCCCCCCC[N+](C)(C)Cc2ccc([N+](=O)[O-])o2)c(C(C)C)cc1Cl.[Br-]
- MIC [1]: 4 µg/mL
- MIC [2]: 4 µg/mL
- MIC [3]: > 200 µg/mL
- MIC [4]: > 200 µg/mL
- MIC [5]: 5 µg/mL
- MIC [6]: > 200 µg/mL
- MIC [7]: > 200 µg/mL
- MIC [8]: > 200 µg/mL
- MIC [9]: > 200 µg/mL
- MIC [10]: > 200 µg/mL
- MIC [11]: 2 µg/mL
- MIC [12]: 3 µg/mL
- MIC [13]: 7.5 µg/mL
- MIC [14]: > 200 µg/mL
- MIC [15]: 3 µg/mL

SMILES: Cc1cc(OCCCCCCCCCCCC[N+](C)(C)Cc2ccc(Br)o2)c(C(C)C)cc1Cl.Cc1ccc(S(=O)(=O)[O-])cc1
- MIC [1]: 200 µg/mL
- MIC [2]: > 200 µg/mL
- MIC [3]: > 200 µg/mL
- MIC [4]: > 200 µg/mL
- MIC [5]: 200 µg/mL
- MIC [6]: > 200 µg/mL
- MIC [7]: > 200 µg/mL
- MIC [8]: > 200 µg/mL
- MIC [9]: > 200 µg/mL
- MIC [10]: > 200 µg/mL
- MIC [11]: 50 µg/mL
- MIC [12]: > 200 µg/mL
- MIC [13]: > 200 µg/mL
- MIC [14]: > 200 µg/mL
- MIC [15]: 200 µg/mL
